Source: ChEMBL document CHEMBL6083194, “Discovery and evaluation of 3-(2-isocyanobenzyl)-1H-indole derivatives as potential quorum sensing inhibitors for the control of Pseudomonas aeruginosa infections in vitro” (RSC Med Chem, 2024)
Values after ≈ are worked out from the molar mass of the structure shown. Active and inactive are the calls of the source. The calls are words filed in the database; no cut-off is given here.

Legend:
Pseudomonas aeruginosa [1] = assay: Induction of biofilm eradication in Pseudomonas aeruginosa PAO1 at 6.25 ug/ml by crystal violet staining based assay; format: functional; settings: dose 6.25 µg/ml
How it was run: (§1)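 PAO1 biofilms grown overnight at 37 °C in LB in 24-well plates, washed with PBS, then fresh LB with compound added and grown overnight again. Washed, methanol-fixed, crystal violet stained, ethanol solubilised, read at OD570. DMSO negative, resveratrol positive control.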

Pseudomonas aeruginosa [2] = assay: Downregulation of rhlR gene expression in Pseudomonas aeruginosa PAO1 assessed as fold decrease at 25 ug/ml by RT-qPCR analysis; format: functional; settings: dose 25 µg/ml
[3] = Inhibition of quorum sensing system in Pseudomonas aeruginosa PAO1
How it was run: (§2)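 Plate screen. CV026 grown overnight in LB with 50 μg ml−1 kanamycin; 15 μl seeded into 15 ml LB agar (1.0% agarose) containing 20 μM C4-HSL. PAO1 plates run in parallel. Test colonies inoculated by toothpick, incubated overnight at 37 °C. Ring of colourless viable cells around the colony scored as inhibition.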

[4] = Inhibition of quorum sensing system in Pseudomonas aeruginosa PAO1 assessed as reduction in C4-HSL level at 50 ug/ml incubated for 24 hrs by LC-MS/MS method; settings: dose 50.0 µg/ml
[5] = Inhibition of quorum sensing system in Pseudomonas aeruginosa PAO1 assessed as reduction in 3-oxo-C12-HSL level at 50 ug/ml incubated for 24 hrs by LC-MS/MS method; settings: dose 50.0 µg/ml
Erythrocyte = assay: Cytotoxicity against mouse RBC at 100 to 1024 ug/ml; format: toxicity, cell-based; settings: dose 100-1024 µg/ml
Pseudomonas aeruginosa [6] = assay: Inhibition of rhamnolipid production in Pseudomonas aeruginosa PAO1 at 1/2 to 1/4 times MIC by orcinol method; format: functional, organism-based
How it was run: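 Overnight PAO1 diluted 1:100 into LB with compound, 37 °C, 180 rpm; DMSO control. Supernatant (100 μL) mixed with 900 μL 0.19% orcinol in 53% H2SO4, heated 30 min at 80 °C, cooled, read at 421 nm.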

[7] = Inhibition of quorum sensing system in Pseudomonas aeruginosa PAO1 assessed as reduction in C4-HSL level at 12.5 ug/ml incubated for 24 hrs by LC-MS/MS method; settings: dose 12.5 µg/ml
HEK-293T = assay: Cytotoxicity against human HEK293T cells by CCK8 assay; format: functional, cell-based
How it was run: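 HEK293T cell viability by CCK-8; IC50 determined.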

Pseudomonas aeruginosa [8] = assay: Anti-virulence effect in Pseudomonas aeruginosa PAO1 assessed as inhibition of pyocyanin production; format: functional, organism-based
How it was run: (§3)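 Overnight PAO1 culture in LB at 37 °C, diluted to OD600 0.05 and subcultured 5–7 h to mid-log phase, then re-diluted to OD600 0.05. Grown 18 h at 37 °C and 200 rpm with compound (6.25, 12.5, 25 μg mL−1) or DMSO. Supernatant extracted into chloroform, back-extracted into 0.2 M HCl, read at 520 nm.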

Pseudomonas aeruginosa [9] = assay: Inhibition of pyocyanin production in Pseudomonas aeruginosa PAO1 at 1/2 time MIC incubated for 18 hrs; format: functional
How it was run: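 Overnight PAO1 in LB diluted to OD600 = 0.05, subcultured 5–7 h to mid-log, rediluted to OD600 = 0.05. 5 mL with compound grown 18 h at 37 °C, 200 rpm. Supernatant extracted with 3 mL chloroform, back-extracted into 0.2 M HCl, absorbance at 520 nm.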

Pseudomonas aeruginosa [10] = assay: Induction of biofilm eradication in Pseudomonas aeruginosa PAO1 at 12.5 ug/ml by crystal violet staining based assay; format: functional; settings: dose 12.5 µg/ml; how it was run: as §1
[11] = Inhibition of quorum sensing system in Chromobacterium violaceum CV026; how it was run: as §2
Pseudomonas aeruginosa [12] = assay: Downregulation of sdhB gene expression in Pseudomonas aeruginosa PAO1 assessed as fold decrease at 25 ug/ml by RT-qPCR analysis; format: functional; settings: dose 25 µg/ml
Pseudomonas aeruginosa [13] = assay: Induction of biofilm eradication in Pseudomonas aeruginosa PAO1 at 25 ug/ml by crystal violet staining based assay; format: functional; settings: dose 25 µg/ml; how it was run: as §1
Pseudomonas aeruginosa [14] = assay: Downregulation of rhlI gene expression in Pseudomonas aeruginosa PAO1 assessed as fold decrease at 25 ug/ml by RT-qPCR analysis; format: functional; settings: dose 25 µg/ml
[15] = Inhibition of quorum sensing system in Pseudomonas aeruginosa PAO1 assessed as reduction in 3-oxo-C12-HSL level at 25 ug/ml incubated for 24 hrs by LC-MS/MS method; settings: dose 25.0 µg/ml
[16] = Inhibition of quorum sensing system in Pseudomonas aeruginosa PAO1 assessed as reduction in 3-oxo-C12-HSL level at 6.25 to 25 ug/ml incubated for 24 hrs by LC-MS/MS method; settings: dose 6.25-25 µg/ml
[17] = Inhibition of quorum sensing system in Pseudomonas aeruginosa PAO1 assessed as reduction in C4-HSL level at 6.25 to 25 ug/ml incubated for 24 hrs by LC-MS/MS method; settings: dose 6.25-25 µg/ml
Pseudomonas aeruginosa [18] = assay: Downregulation of PA5439 gene expression in Pseudomonas aeruginosa PAO1 assessed as fold decrease at 25 ug/ml by RT-qPCR analysis; format: functional; settings: dose 25 µg/ml
Pseudomonas aeruginosa [19] = assay: Downregulation of lasR gene expression in Pseudomonas aeruginosa PAO1 assessed as fold decrease at 25 ug/ml by RT-qPCR analysis; format: functional; settings: dose 25 µg/ml
[20] = Inhibition of quorum sensing system in Pseudomonas aeruginosa PAO1 assessed as reduction in C4-HSL level at 25 ug/ml incubated for 24 hrs by LC-MS/MS method; settings: dose 25.0 µg/ml
Pseudomonas aeruginosa [21] = assay: Downregulation of lasI gene expression in Pseudomonas aeruginosa PAO1 assessed as fold decrease at 25 ug/ml by RT-qPCR analysis; format: functional; settings: dose 25 µg/ml
Pseudomonas aeruginosa [22] = assay: Antibacterial activity against Pseudomonas aeruginosa PAO1 by serial dilution method; format: functional
How it was run: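 PAO1 in LB, 37 °C. MIC by CLSI 2-fold serial dilution in Mueller–Hinton broth, inoculum 1–5 × 10^5 CFU mL−1, DMSO stocks. Growth curves: overnight culture diluted to OD600 = 0.05, subcultured to mid-log, rediluted to OD600 = 0.05, 3 mL with compound; OD620 read at 1, 3, 5, 7, 9, 11 and 24 h at 37 °C; DMSO negative control.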

[23] = Cytotoxicity against MEF at 100 to 1024 ug/ml; format: toxicity, cell-based; settings: mouse, dose 100-1024 µg/ml
Pseudomonas aeruginosa [24] = assay: Downregulation of sodB gene expression in Pseudomonas aeruginosa PAO1 assessed as fold decrease at 25 ug/ml by RT-qPCR analysis; format: functional; settings: dose 25.0 µg/ml
Pseudomonas aeruginosa [25] = assay: Anti-virulence effect in Pseudomonas aeruginosa PAO1 assessed as inhibition of rhamnolipid production at 25 ug/ml; format: functional; design: scale not given: the % may be the effect or the level left; settings: dose 25 µg/ml
How it was run: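 PAO1 culture supernatant from growth with compound (6.25–25 μg mL−1) at 37 °C and 180 rpm, or with DMSO or RSV (25 μg mL−1) as controls. Orcinol assay: 100 μL sample plus 0.19% orcinol in 53% H2SO4, heated 30 min at 80 °C, cooled, read at 421 nm. At least three experiments in triplicate.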

Pseudomonas aeruginosa [26] = assay: Anti-virulence effect in Pseudomonas aeruginosa PAO1 assessed as inhibition of pyocyanin production at 6.25 ug/ml; format: functional; design: scale not given: the % may be the effect or the level left; settings: dose 6.25 µg/ml; how it was run: as §3
Pseudomonas aeruginosa [27] = assay: Anti-virulence effect in Pseudomonas aeruginosa PAO1 assessed as inhibition of pyocyanin production at 12.5 ug/ml; format: functional; design: scale not given: the % may be the effect or the level left; settings: dose 12.5 µg/ml; how it was run: as §3

SMILES: Cc1cccc(C#N)c1Cc1c[nH]c2ccccc12
- Activity (Pseudomonas aeruginosa [1]): 43%
- fold change (FC) (Pseudomonas aeruginosa [2]): 9.71
- inhibition [3]: Active; Strong Inhibition Observed
- inhibition [4]: 19%
- inhibition [5]: 41%
- Activity (Erythrocyte): Toxic
- inhibition (Pseudomonas aeruginosa [6]): Active
- inhibition [7]: 61%
- IC50 (HEK-293T): 59 µM
- Activity (Pseudomonas aeruginosa [8]): Dose-dependent-effect
- inhibition (INH) (Pseudomonas aeruginosa [9]): 64%
- Activity (Pseudomonas aeruginosa [10]): 50%
- inhibition [11]: Active; Showed Higher Activity
- fold change (FC) (Pseudomonas aeruginosa [12]): 2.87
- Activity (Pseudomonas aeruginosa [13]): 57%
- fold change (FC) (Pseudomonas aeruginosa [14]): 7.3
- inhibition [15]: 60%
- inhibition [16]: Active
- inhibition [17]: Active
- fold change (FC) (Pseudomonas aeruginosa [18]): 10.87
- fold change (FC) (Pseudomonas aeruginosa [19]): 4.42
- inhibition [20]: 51%
- fold change (FC) (Pseudomonas aeruginosa [21]): 5
- MIC (Pseudomonas aeruginosa [22]): 96 µg/mL (≈ 390 µM)
- Activity [23]: Toxic
- fold change (FC) (Pseudomonas aeruginosa [24]): 1.82
- Activity (Pseudomonas aeruginosa [25]): 23%
- Activity (Pseudomonas aeruginosa [26]): 41%
- Activity (Pseudomonas aeruginosa [27]): 57%
